Data: ChEMBL document CHEMBL1148948, “Biotransformation of nobiletin by Aspergillus niger and the antimutagenic activity of a metabolite, 4'-hydroxy-5,6,7,8,3'-pentamethoxyflavone” (2004)
Calls of active or inactive are those of the source. The calls are words filed in the database; no cut-off is given here.

Columns and labels:
Salmonella typhimurium [1] = assay: Antimutagenic activity in Salmonella Typhimurium TA1535 carrying pSK1002 containing umuC'-lacZ fused gene assessed as suppression of 0.1 j/M2 UV light-induced SOS response to alteration in DNA synthesis at 0.05 mM measured by beta-galactosidase activity by Umu test; type: functional, Salmonella enterica subsp. enterica serovar Typhimurium
In short: (§1)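 S. typhimurium TA1535/pSK1002 (umuC′-′lacZ fusion on the plasmid). The overnight culture was diluted 50-fold in fresh TGA medium and grown at 37 °C to A600 0.25-0.30. SOS induction was read as β-galactosidase activity in Miller units. The S9 mix used rat liver S9 (phenobarbital/5,6-benzoflavone-pretreated males) with G-6-P, NADH and NADPH cofactors.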

Salmonella typhimurium [2] = assay: Antimutagenic activity in Salmonella Typhimurium TA1535 carrying pSK1002 containing umuC'-lacZ fused gene assessed as suppression of Trp-P-1-induced SOS response to alteration in DNA synthesis at 0.1 mM measured by beta-galactosidase activity by Umu test; type: functional, Salmonella enterica subsp. enterica serovar Typhimurium; in short: as §1
Salmonella typhimurium [3] = assay: Antimutagenic activity in Salmonella Typhimurium TA1535 carrying pSK1002 containing umuC'-lacZ fused gene assessed as suppression of activated MeIQ-induced SOS response to alteration in DNA synthesis at 0.6 mM measured by beta-galactosidase activity by Umu test; type: functional, Salmonella enterica subsp. enterica serovar Typhimurium; in short: as §1
Salmonella typhimurium [4] = assay: Antimutagenic activity in Salmonella Typhimurium TA1535 carrying pSK1002 containing umuC'-lacZ fused gene assessed as suppression of furyfuramide-induced SOS response to alteration in DNA synthesis at 0.3 mM measured by beta-galactosidase activity by Umu test; type: functional, Salmonella enterica subsp. enterica serovar Typhimurium; in short: as §1
Salmonella typhimurium [5] = assay: Inhibition of furyfuramide-induced SOS response to alteration in DNA synthesis in Salmonella Typhimurium TA1535 carrying pSK1002 containing umuC'-lacZ fused gene at 0.6 mM; type: functional, Salmonella enterica subsp. enterica serovar Typhimurium; set-up: scale not given: the % may be the effect or the level left; in short: as §1
Salmonella typhimurium [6] = assay: Antimutagenic activity in Salmonella Typhimurium TA1535 carrying pSK1002 containing umuC'-lacZ fused gene assessed as suppression of furyfuramide-induced SOS response to alteration in DNA synthesis at 0.05 mM measured by beta-galactosidase activity by Umu test; type: functional, Salmonella enterica subsp. enterica serovar Typhimurium; in short: as §1
Salmonella typhimurium [7] = assay: Antimutagenic activity in Salmonella Typhimurium TA1535 carrying pSK1002 containing umuC'-lacZ fused gene assessed as suppression of Trp-P-1-induced SOS response to alteration in DNA synthesis at 0.6 mM measured by beta-galactosidase activity by Umu test; type: functional, Salmonella enterica subsp. enterica serovar Typhimurium; in short: as §1
Salmonella typhimurium [8] = assay: Antimutagenic activity in Salmonella Typhimurium TA1535 carrying pSK1002 containing umuC'-lacZ fused gene assessed as suppression of 0.1 j/M2 UV light-induced SOS response to alteration in DNA synthesis at 0.6 mM measured by beta-galactosidase activity by Umu test; type: functional, Salmonella enterica subsp. enterica serovar Typhimurium; in short: as §1
Salmonella typhimurium [9] = assay: Antimutagenic activity in Salmonella Typhimurium TA1535 carrying pSK1002 containing umuC'-lacZ fused gene assessed as suppression of MeIQ-induced SOS response to alteration in DNA synthesis at 0.1 mM measured by beta-galactosidase activity by Umu test; type: functional, Salmonella enterica subsp. enterica serovar Typhimurium; in short: as §1
Salmonella typhimurium [10] = assay: Antimutagenic activity in Salmonella Typhimurium TA1535 carrying pSK1002 containing umuC'-lacZ fused gene assessed as suppression of activated Trp-P-1-induced SOS response to alteration in DNA synthesis at 0.3 mM measured by beta-galactosidase activity by Umu test; type: functional, Salmonella enterica subsp. enterica serovar Typhimurium; in short: as §1
Salmonella typhimurium [11] = assay: Antimutagenic activity in Salmonella Typhimurium TA1535 carrying pSK1002 containing umuC'-lacZ fused gene assessed as suppression of activated Trp-P-1-induced SOS response to alteration in DNA synthesis at 0.05 mM measured by beta-galactosidase activity by Umu test; type: functional, Salmonella enterica subsp. enterica serovar Typhimurium; in short: as §1
Salmonella typhimurium [12] = assay: Inhibition of activated MeIQ-induced SOS response to alteration in DNA synthesis in Salmonella Typhimurium TA1535 carrying pSK1002 containing umuC'-lacZ fused gene; type: functional, Salmonella enterica subsp. enterica serovar Typhimurium; conditions: Salmonella enterica, read-out: ID50 (the source's name); in short: as §1
Salmonella typhimurium [13] = assay: Antimutagenic activity in Salmonella Typhimurium TA1535 carrying pSK1002 containing umuC'-lacZ fused gene assessed as suppression of furyfuramide-induced SOS response to alteration in DNA synthesis at 0.6 mM measured by beta-galactosidase activity by Umu test; type: functional, Salmonella enterica subsp. enterica serovar Typhimurium; in short: as §1
Salmonella typhimurium [14] = assay: Antimutagenic activity in Salmonella Typhimurium TA1535 carrying pSK1002 containing umuC'-lacZ fused gene assessed as suppression of activated MeIQ-induced SOS response to alteration in DNA synthesis at 0.3 mM measured by beta-galactosidase activity by Umu test; type: functional, Salmonella enterica subsp. enterica serovar Typhimurium; in short: as §1
Salmonella typhimurium [15] = assay: Inhibition of MeIQ-induced SOS response to alteration in DNA synthesis in Salmonella Typhimurium TA1535 carrying pSK1002 containing umuC'-lacZ fused gene at 0.6 mM; type: functional, Salmonella enterica subsp. enterica serovar Typhimurium; set-up: scale not given: the % may be the effect or the level left; in short: as §1
Salmonella typhimurium [16] = assay: Inhibition of activated Trp-P-1-induced SOS response to alteration in DNA synthesis in Salmonella Typhimurium TA1535 carrying pSK1002 containing umuC'-lacZ fused gene; type: functional, Salmonella enterica subsp. enterica serovar Typhimurium; conditions: Salmonella enterica, read-out: ID50 (the source's name); in short: as §1
Salmonella typhimurium [17] = assay: Antimutagenic activity in Salmonella Typhimurium TA1535 carrying pSK1002 containing umuC'-lacZ fused gene assessed as suppression of MeIQ-induced SOS response to alteration in DNA synthesis measured by beta-galactosidase activity by Umu test; type: functional, organism-based; conditions: Salmonella enterica subsp. enterica serovar Typhimurium; in short: as §1
Salmonella typhimurium [18] = assay: Antimutagenic activity in Salmonella Typhimurium TA1535 carrying pSK1002 containing umuC'-lacZ fused gene assessed as suppression of activated MeIQ-induced SOS response to alteration in DNA synthesis at 0.1 mM measured by beta-galactosidase activity by Umu test; type: functional, Salmonella enterica subsp. enterica serovar Typhimurium; in short: as §1

`COc1cc(-c2cc(=O)c3c(OC)c(OC)c(OC)c(OC)c3o2)ccc1O` showed an Activity (Salmonella typhimurium [1]) of 574.1 Miller_unit, an Activity (Salmonella typhimurium [2]) of 285.4 Miller_unit and an Activity (Salmonella typhimurium [3]) of 224.2 Miller_unit. The Activity (Salmonella typhimurium [4]) was 489.9 Miller_unit, the Activity (Salmonella typhimurium [5]) was 28.7% and the Activity (Salmonella typhimurium [6]) was 551.2 Miller_unit. It also gave an Activity (Salmonella typhimurium [7]) of 168.9 Miller_unit, an Activity (Salmonella typhimurium [8]) of 495.7 Miller_unit and an Activity (Salmonella typhimurium [9]) of 232.6 Miller_unit. It also gave an Activity (Salmonella typhimurium [10]) of 182.4 Miller_unit, an Activity (Salmonella typhimurium [11]) of 283.7 Miller_unit and an IC50 (Salmonella typhimurium [12]) of 300 µM. For the same compound, the Activity (Salmonella typhimurium [13]) was 443.7 Miller_unit, the Activity (Salmonella typhimurium [14]) was 243.5 Miller_unit and the Activity (Salmonella typhimurium [15]) was 80.9%. The IC50 (Salmonella typhimurium [16]) was 340 µM, the Activity (Salmonella typhimurium [17]) was “Active” and the Activity (Salmonella typhimurium [18]) was 376.3 Miller_unit.
